Results published in ChEMBL document CHEMBL1153007, “Mono and bis-6-arylbenzimidazo[1,2-c]quinazolines: a new class of antimicrobial agents” (2009).
Values after ≈ are worked out from the molar mass of the structure shown.

Columns and labels:
[1] = system: Klebsiella pneumoniae; assay: Antibacterial activity against Klebsiella pneumoniae at 1000 ug/ml after 24 hrs by agar diffusion method; type: functional; details: read-out: IZ
In short: (§1)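 Cup-plate agar diffusion on nutrient agar. Cultures grown overnight in NA broth at 37 °C and swabbed onto plates. Test solution at 1000 μg/ml added to 6 mm bores. Plates incubated at 37 °C for 24 h; zone of inhibition measured. Ampicillin plate as standard; one-way ANOVA at p ≤ 0.05.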

[2] = system: Bacillus subtilis; assay: Antibacterial activity against Bacillus subtilis at 1000 ug/ml after 24 hrs by agar diffusion method; type: functional; details: read-out: IZ; in short: as §1
[3] = system: Candida albicans; assay: Antifungal activity against Candida albicans at 1000 ug/ml after 72 hrs by agar diffusion method; type: functional; details: read-out: IZ
In short: (§2)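 Strains grown and maintained on Sabouraud glucose agar. Test solution at 1000 µg/ml placed in bores cut in the agar. Plates incubated at 26 °C for 72 h, then the zone of inhibition around each bore was measured. Ketoconazole plates as standard; one-way ANOVA at p ≤ 0.05.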

[4] = system: Salmonella enterica subsp. enterica; assay: Antibacterial activity against Salmonella Typhimurium at 1000 ug/ml after 24 hrs by agar diffusion method; type: functional, Salmonella enterica subsp. enterica serovar Typhimurium; details: read-out: IZ; in short: as §1
[5] = system: Streptococcus pyogenes; assay: Antibacterial activity against Streptococcus pyogenes at 1000 ug/ml after 24 hrs by agar diffusion method; type: functional; details: read-out: IZ; in short: as §1
[6] = system: Escherichia coli; assay: Antibacterial activity against Escherichia coli at 1000 ug/ml after 24 hrs by agar diffusion method; type: functional; details: read-out: IZ; in short: as §1
[7] = system: Staphylococcus aureus; assay: Antibacterial activity against Staphylococcus aureus at 1000 ug/ml after 24 hrs by agar diffusion method; type: functional; details: read-out: IZ; in short: as §1
[8] = system: Trichoderma viride; assay: Antifungal activity against Trichoderma viride at 1000 ug/ml after 72 hrs by agar diffusion method; type: functional; details: read-out: IZ; in short: as §2
[9] = system: Aspergillus niger; assay: Antifungal activity against Aspergillus niger at 1000 ug/ml after 72 hrs by agar diffusion method; type: functional; details: read-out: IZ; in short: as §2
[10] = system: Aspergillus niger; assay: Antifungal activity against Aspergillus niger after 24 hrs by liquid dilution method
[11] = system: Bacillus subtilis; assay: Antibacterial activity against Bacillus subtilis after 24 hrs by liquid dilution method; type: functional
In short: (§3)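 Liquid dilution in tubes: 1 ml compound solution (stocks 2.5, 5, 10, 15, 20, 25, 30, 35, 40, 45, 50 µg/ml, prepared in appropriate solvent) plus 0.2 ml bacterial inoculum and 3.8 ml sterile water; incubated 24 h, checked for turbidity. MIC taken as lowest concentration with no growth. Ampicillin as reference.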

[12] = system: Salmonella enterica subsp. enterica; assay: Antibacterial activity against Salmonella Typhimurium after 24 hrs by liquid dilution method; type: functional, Salmonella enterica subsp. enterica serovar Typhimurium; in short: as §3
[13] = system: Klebsiella pneumoniae; assay: Antibacterial activity against Klebsiella pneumoniae after 24 hrs by liquid dilution method; type: functional; in short: as §3
[14] = system: Trichoderma viride; assay: Antifungal activity against Trichoderma viride after 24 hrs by liquid dilution method
[15] = system: Escherichia coli; assay: Antibacterial activity against Escherichia coli after 24 hrs by liquid dilution method; type: functional; in short: as §3
[16] = system: Candida albicans; assay: Antifungal activity against Candida albicans after 72 hrs by liquid dilution method; type: functional
In short: (§4)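 Liquid dilution in tubes: 1 ml compound solution (stocks 2.5–50 µg/ml, prepared in appropriate solvent) plus 0.2 ml fungal inoculum and 3.8 ml sterile water; checked for turbidity. MIC taken as lowest concentration with no visible growth. Ketoconazole as reference.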

[17] = system: Streptococcus pyogenes; assay: Antibacterial activity against Streptococcus pyogenes after 24 hrs by liquid dilution method; type: functional; in short: as §3
[18] = system: Staphylococcus aureus; assay: Antibacterial activity against Staphylococcus aureus after 24 hrs by liquid dilution method; type: functional; in short: as §3
[19] = system: Trichoderma viride; assay: Antifungal activity against Trichoderma viride after 72 hrs by liquid dilution method; type: functional; in short: as §4
[20] = system: Aspergillus niger; assay: Antifungal activity against Aspergillus niger after 72 hrs by liquid dilution method; type: functional; in short: as §4

Compound | zone of inhibition at 1000 µg/mL [1] [mm] | zone of inhibition at 1000 µg/mL [2] [mm] | zone of inhibition at 1000 µg/mL [3] [mm] | zone of inhibition at 1000 µg/mL [4] [mm] | zone of inhibition at 1000 µg/mL [5] [mm] | zone of inhibition at 1000 µg/mL [6] [mm] | zone of inhibition at 1000 µg/mL [7] [mm] | zone of inhibition at 1000 µg/mL [8] [mm] | zone of inhibition at 1000 µg/mL [9] [mm] | MIC [10] [µg/mL] | MIC [11] [µg/mL] | MIC [12] [µg/mL] | MIC [13] [µg/mL] | MIC [14] [µg/mL] | MIC [15] [µg/mL] | MIC [16] [µg/mL] | MIC [17] [µg/mL] | MIC [18] [µg/mL] | MIC [19] [µg/mL] | MIC [20] [µg/mL]
c1coc(-c2nc3ccccc3c3nc4ccccc4n23)c1 | 12 | 21 | 11 | 15 | 18 | 20 | 25 | 6 | 13 |  |  |  |  |  |  |  |  |  |  | 
c1c[nH]c(-c2nc3ccccc3c3nc4ccccc4n23)c1 | 12 | 18 | 9 | 14 | 13 | 18 | 22 | 9 | 11 |  |  |  |  |  |  |  |  |  |  | 
c1cc(-c2nc3ccccc3c3nc4ccccc4n23)nc(-c2nc3ccccc3c3nc4ccccc4n23)c1 | 49 | 45 | 50 | 46 | 50 | 50 | 52 | 45 | 50 | 2.5 (≈ 4.87 µM) | 15 (≈ 29.2 µM) | 5 (≈ 9.74 µM) | 5 (≈ 9.74 µM) | 10 (≈ 19.5 µM) | 5 (≈ 9.74 µM) | 5 (≈ 9.74 µM) | 10 (≈ 19.5 µM) | 2.5 (≈ 4.87 µM) |  | 
c1ccc(-c2nc3ccccc3c3nc4ccccc4n23)c(-c2nc3ccccc3c3nc4ccccc4n23)c1 | 15 | 14 | 13 | 12 | 15 | 20 | 18 | 13 | 16 |  |  |  |  |  |  |  |  |  |  | 
c1cc(-c2nc3ccccc3c3nc4ccccc4n23)cc(-c2nc3ccccc3c3nc4ccccc4n23)c1 | 18 | 18 | 15 | 15 | 15 | 19 | 21 | 12 | 18 |  |  |  |  |  |  |  |  |  |  | 
c1ccc2c(c1)nc(-c1ccc(-c3nc4ccccc4c4nc5ccccc5n34)cc1)n1c3ccccc3nc21 | 18 | 19 | 16 | 14 | 18 | 21 | 25 | 13 | 21 |  |  |  |  |  |  |  |  |  |  | 
c1ccc(-c2nc3ccccc3c3nc4ccccc4n23)cc1 | 16 | 14 | 10 | 12 | 13 | 18 | 18 | 9 | 10 |  |  |  |  |  |  |  |  |  |  | 
c1ccc2c(c1)nc(-c1ccc(-c3nc4ccccc4c4nc5ccccc5n34)s1)n1c3ccccc3nc21 | 50 | 50 | 51 | 46 | 52 | 51 | 55 | 48 | 55 | 2.5 (≈ 4.82 µM) | 10 (≈ 19.3 µM) | 5 (≈ 9.64 µM) | 5 (≈ 9.64 µM) | 5 (≈ 9.64 µM) | 2.5 (≈ 4.82 µM) | 2.5 (≈ 4.82 µM) | 5 (≈ 9.64 µM) | 2.5 (≈ 4.82 µM) |  | 
c1csc(-c2nc3ccccc3c3nc4ccccc4n23)c1 | 36 | 45 | 48 | 40 | 50 | 50 | 51 | 46 | 51 | 5 (≈ 16.6 µM) | 15 (≈ 49.8 µM) | 15 (≈ 49.8 µM) | 15 (≈ 49.8 µM) |  | 10 (≈ 33.2 µM) | 15 (≈ 49.8 µM) | 10 (≈ 33.2 µM) | 5 (≈ 16.6 µM) | 10 (≈ 33.2 µM) | 
c1ccc(-c2nc3ccccc3c3nc4ccccc4n23)nc1 | 35 | 42 | 48 | 38 | 49 | 51 | 50 | 45 | 49 | 10 (≈ 33.7 µM) | 20 (≈ 67.5 µM) | 20 (≈ 67.5 µM) | 20 (≈ 67.5 µM) |  | 15 (≈ 50.6 µM) | 15 (≈ 50.6 µM) | 15 (≈ 50.6 µM) | 10 (≈ 33.7 µM) | 15 (≈ 50.6 µM) | 
CC1(C)S[C@@H]2[C@H](NC(=O)[C@H](N)c3ccccc3)C(=O)N2[C@H]1C(=O)O [AMPICILLIN] | 45 | 39 |  | 45 | 35 | 40 | 48 |  |  |  | 20 (≈ 57.2 µM) | 10 (≈ 28.6 µM) | 10 (≈ 28.6 µM) |  | 15 (≈ 42.9 µM) |  | 25 (≈ 71.5 µM) | 10 (≈ 28.6 µM) |  | 
CC(=O)N1CCN(c2ccc(OCC3COC(Cn4ccnc4)(c4ccc(Cl)cc4Cl)O3)cc2)CC1 (centres undefined) [KETOCONAZOLE] |  |  | 40 |  |  |  |  | 41 | 45 |  |  |  |  | 20 (≈ 37.6 µM) |  | 25 (≈ 47 µM) |  |  |  | 15 (≈ 28.2 µM)
